Screening results: PubChem, several laboratories
In the library only some 2.2% were active in any assay of this set; here they are far more common.
CCR6 antag = blocks CCL20-driven beta-arrestin recruitment at human CCR6. P51684. inhibition, % at 20 µM. CHO-K1 CCR6 PathHunter beta-arrestin, luminescence, CCL20-stimulated. 340,000 compounds, 0.49% hits. AID 493098;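 active = compounds whose inhibition of the agonist-driven luminescence signal at 20 µM reaches about 50%, limit read from the data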;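 note: cells stimulated with CCL20 at 14 nM final; plate controls were DMSO with CCL20 for no effect and DMSO without agonist for full effect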
APJ antagonist = APJ receptor antagonism. P35414. CHO-K1 APJ beta-arrestin complementation, luminescence. inhibition, % at 20 µM. 330,000 compounds, 0.32% hits;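 active = inhibition above about 40% at 20 µM, limit read from the data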;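 note: cells challenged with 10 nM apelin-13 agonist together with compound; plate controls were apelin-13 plus DMSO wells for no effect and DMSO wells lacking apelin-13 for full effect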
CXCR6 inh = CXCR6 (human) receptor inhibition; 360,000 compounds, 0.36% hits; CHO-K1 PathHunter CXCR6 beta-arrestin, luminescence; inhibition, % at 20 µM; O00574; AID 602244; in the data active = inhibition above about 34%, passing the limit was not always enough;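 note: antagonist mode with CXCL16 agonist at 10 nM final; 0% = 10 nM CXCL16 with DMSO and 100% = unstimulated wells without agonist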
Target sequence (O00574 whole entry, looked up): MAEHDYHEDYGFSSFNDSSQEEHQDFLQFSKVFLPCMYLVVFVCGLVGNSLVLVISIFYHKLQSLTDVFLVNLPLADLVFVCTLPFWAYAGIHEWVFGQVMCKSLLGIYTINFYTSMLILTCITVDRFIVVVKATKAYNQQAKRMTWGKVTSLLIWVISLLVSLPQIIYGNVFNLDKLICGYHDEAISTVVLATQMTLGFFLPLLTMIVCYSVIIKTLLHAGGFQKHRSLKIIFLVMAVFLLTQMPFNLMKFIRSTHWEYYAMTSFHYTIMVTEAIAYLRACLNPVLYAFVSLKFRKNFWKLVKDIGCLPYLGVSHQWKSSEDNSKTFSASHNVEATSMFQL
APJ agonist = APJ receptor agonism; activation, % at 20 µM; CHO-K1 APJ PathHunter beta-arrestin, luminescence; 0% DMSO wells, 100% apelin; 330,000 compounds, 0.11% hits; P35414;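 active = activation more than six SD over the plate average, tested at 20 µM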;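 note: 0% = DMSO alone and 100% = apelin-13 at 10 nM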
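Material: CHO-K1 APJ beta-arrestin complementation cell line; Input: cell density 1000 per well; Incubation: compound stimulation 90 min at 25 °C, detection 60 min; Signal: luminescence from split beta-galactosidase complementation, Galacton Star/Emerald II substrate; Controls: DMSO-only wells as negative, 10 nM Apelin-13 as positive control.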
HTR2A ag = agonists of mouse serotonin 5-HT2A receptor (HTR2A); P35363; activation, % at 7.6 µM; 360,000 compounds, 0.66% hits; CHO-K1 mHTR2A beta-arrestin complementation, luminescence; percent of 30 µM serotonin response;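 active = activation above a run cutoff, the mean activation of all tested compounds plus 3 SD, cut at about 14% in these data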;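 note: 0% = plate median of compound wells and 100% = 30 µM serotonin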
EBI2 antag = EBI2 (human) antagonism; inhibition, % at 5 µM; AID 651636; P32249; 360,000 compounds, 0.81% hits; EBI2 beta-arrestin recruitment, luminescence, 7a,25-OHC stimulated; in the data active = inhibition above about 38%;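 note: enzyme fragment complementation signal reports receptor beta-arrestin coupling in cells; 0% = agonist plus DMSO wells and 100% = wells without agonist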
EBI2 antag conf = EBI2 (human) antagonism, single concentration confirmation; EBI2 beta-arrestin luminescence, 7a,25-OHC antagonism; shares compounds with EBI2 antag; AID 651997; inhibition, % at 5 µM; 2,400 compounds, 29% hits;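 active = inhibition of at least 50%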
EBI2 agonist = EBI2 agonism counter-screen; activation, % at 5 µM; AID 652000; EBI2-expressing cells, agonist mode, luminescence, 60 min; 0% vehicle, 100% 7α,25-dihydroxycholesterol control; shares compounds with EBI2 antag; 2,400 tested, under 10 active;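 active = activation of at least 50%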
bGal cs = beta-galactosidase inhibition counter-screen. shares compounds with EBI2 antag. purified beta-galactosidase, luminescent Galacton Star, 15 min. inhibition, % at 5 µM. 2,400 compounds, 1% hits. AID 652176;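 active = replicate-average signal at least 3 plate SD below neutral wells, shown as high inhibition, flagging enzyme-inhibiting false positives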;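 note: 0% = DMSO wells with enzyme and 100% = wells lacking enzyme; higher means stronger loss of beta-gal luminescence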
Numbers without * were called inactive; · = no result given.

SMILES	CCR6 antag	APJ antagonist	CXCR6 inh	APJ agonist	HTR2A ag	EBI2 antag	EBI2 antag conf	EBI2 agonist	bGal cs
CC(C)c1ccc(NC(=S)Nc2ccc(OC(F)(F)F)cc2)cc1	13	-9	1	-2	-2	55*	51*	2	3
CCCC(=O)n1nc(-c2ccccc2)nc1SC	-8	0	-8	-8	-4	43*	24	1	7
COc1cc(OCc2ccccc2)c(CC(=O)O)c([N+](=O)[O-])c1	·	·	3	·	3	11	·	·	·
O=C(c1ccc(Br)cc1)N1CCC(C(=O)N2CCN(Cc3ccccc3)CC2)CC1	-4	14	0	0	-1	63*	37	1	10
CC(C)(C)CNC(=O)c1cccc2c1C(=O)c1ccc(N3CCCC3)cc1S2(=O)=O	-2	1	-5	-1	4	54*	61*	1	-7
O=S1(=O)N[C@@H](Cc2ccccc2)COc2cccc(N3CCSCC3)c21	·	·	12	·	-2	4	·	·	·
O=C1C=C(c2cccc3c2sc2ccccc23)C[C@@H](c2ccc(Cl)cc2)C1	11	-4	12	-2	6	45*	34	1	4
COc1ccc([C@H]2CC(=O)C=C(c3ccc4ncccc4c3)C2)cc1	17	-6	7	-1	2	82*	58*	0	8
CCCCC[C@H](C)N1C[C@@H](COCc2ccccc2)Oc2cc(N3CC[C@@H](O)C3)ccc2S1(=O)=O	·	·	3	·	6	9	·	·	·
CCOc1ccc(NC(=S)Nc2ccc(OC)cc2)cc1	-3	-7	3	-2	-2	75*	63*	-1	-15
COc1ccc(N2CCN(C(=O)COC(=O)Cc3cccc(OC)c3)CC2)cc1	-3	-7	-7	-6	2	-6	·	·	·
O=c1c2ccccc2n(Cc2ccccc2F)c(=O)n1Cc1ccccc1F	22	14	16	-5	-2	54*	17	1	11
Cc1cc(N2C(=O)C(O)=C(C(=O)c3cc4ccccc4o3)C2c2cccc(Br)c2)no1 (stereo not given)	4	31	5	-3	4	11	·	·	·
C[C@@H](C(=O)Nc1ccc2ccccc2c1)[C@@H]1C[C@@]1(C)[C@@H](NC(=O)c1cnccn1)c1ccccc1	17	9	7	-6	-18	75*	42	-2	-13
CC(OC(=O)CNC(=O)c1ccc2ccccc2c1)C(=O)N(C)C1CCCCC1 (stereo not given)	14	17	11	-5	3	50*	25	-1	-10
Cc1ccc(S(=O)(=O)/C=C2\OCc3ccccc32)cc1	·	·	·	·	-4	-12	·	·	·
Nc1nn2c(-c3ccccc3)cc(=O)[nH]c2c1N=Nc1ccc(O)cc1	32	24	11	-4	-6	11	·	·	·
CN1C(=O)CCS(=O)(=O)C1c1ccc(Cl)c(Cl)c1 (stereo not given)	·	·	0	·	-1	-3	·	·	·
CCc1ccc(OCC(O)CN2CCC(CN3C(=O)c4cccc5cccc(c45)C3=O)CC2)cc1 (stereo not given)	-4	-14	-23	4	-8	60*	24	0	2
CC1(C(=O)NS(=O)(=O)c2cccc(Cl)c2)CCN1C(=O)c1ccccc1CCc1ccccc1 (stereo not given)	·	·	-3	·	6	1	·	·	·
CC(NCC(O)COc1ccc2ccccc2c1)c1ccccc1 (stereo not given)	1	18	-10	2	-11	46*	18	0	-6
CCc1ccc(N2CC(C(=O)N3CCN(S(=O)(=O)c4cccc(F)c4)CC3)CC2=O)cc1 (stereo not given)	·	·	8	·	1	17	·	·	·
Cc1sc2nc(C3CC3)nc(N3CCN(C(=O)c4ccc(Cl)cc4)CC3)c2c1C	6	4	17	0	-2	76*	44	1	8
CN(C)C1CCCCC=CC(=O)NC1 (stereo not given)	·	·	5	·	5	-11	·	·	·
COc1ccc(-c2nc3ccc(C)cn3c2Cc2ccsc2)cc1OC	·	·	0	·	-9	8	·	·	·
SMILES	CCR6 antag	APJ antagonist	CXCR6 inh	APJ agonist	HTR2A ag	EBI2 antag	EBI2 antag conf	EBI2 agonist	bGal cs
COc1cccc(S(=O)(=O)Nc2ccc(C(O)(C(F)(F)F)C(F)(F)F)cc2)c1	·	·	-5	·	-8	12	·	·	·
Cc1ccc(/C=C/C(=O)N2CCN(S(=O)(=O)c3c(C)c(C)cc(C)c3C)CC2)o1	5	5	9	-4	-1	50*	32	1	3
COc1cccc(-c2cc3nc(-c4ccccc4)cc(N4CCCC(O)C4)n3n2)c1 (stereo not given)	1	-7	-4	-1	-2	47*	23	0	-14
O=C(/C=C/c1ccc([N+](=O)[O-])cc1)N1CCN(S(=O)(=O)c2cccs2)CC1	-11	-34	-1	1	-1	93*	63*	1	3
COc1cc(CN2CCN(C(=O)c3ccc(-c4ccccc4)cc3)CC2)cc(OC)c1OC	8	-4	10	-3	-2	48*	32	0	8
CCOC(=O)C1=CCN(S(=O)(=O)c2ccccc2C)C1c1cccc(Cl)c1 (stereo not given)	·	·	·	·	-3	61*	44	-1	-12
O=C1C=C(c2ccc3ccccc3c2)C[C@@H](c2ccc(Cl)cc2)C1	16	3	3	-5	2	74*	70*	-1	-5
CC1CCCCN1C(=O)c1ccc(C(=O)Nc2ccc(F)cc2)cc1 (stereo not given)	9	7	-3	9	-3	52*	22	-1	-12
COCCCN1C(=O)C(CC(=O)NC(c2ccccc2)c2ccccc2)CC(C(=O)N2CCOCC2)=C1C (stereo not given)	·	·	-6	·	6	-2	·	·	·
CCCCCCN1C[C@H](O)[C@@H](n2cc(C3CC3)nn2)C[C@@H]1c1ccccc1	·	·	3	·	0	-2	·	·	·
COc1ccc(OCC(O)CNC(=O)c2ccc(Br)cc2)cc1 (stereo not given)	21	-13	3	-2	-4	53*	36	1	9
COc1ccc(-n2c(SCC(=O)NNC(=O)c3ccc(C)cc3)nnc2-c2ccncc2)cc1	-1	5	-9	-2	-1	55*	30	2	3
Cc1ccc(Oc2nc3ccccn3c(=O)c2/C=C(\C#N)C(=O)Nc2c(C)n(C)n(-c3ccccc3)c2=O)cc1	-9	-4	1	2	-1	57*	62*	0	8
